Source: ChEMBL document CHEMBL1154716, “Synthesis of some new S-triazine based chalcones and their derivatives as potent antimicrobial agents” (2010)
≈ marks a conversion by molar mass, not a printed value. Calls of active or inactive are those of the source. No cut-off for these calls is given here.

Tests used:
Bacillus cereus [1] = assay: Antimicrobial activity against Bacillus cereus at 10 ug/disk after 24 hrs by disk diffusion assay; assay type: functional; conditions: read-out: IZ
In short: (§1)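 Disc diffusion on 4 mm filter discs. Bacteria are grown overnight in LB at 28 C, then adjusted in saline to 1.0 × 10^5 cfu/ml. The suspension is mixed into top agar over peptone agar plates. Plates are incubated 24 h at 28 C, and growth-inhibition zone diameter is measured. Streptomycin and ampicillin controls are applied from a 1 mg/ml stock. Tests are done in duplicate.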

Micrococcus flavus [2] = assay: Antimicrobial activity against Micrococcus flavus at 10 ug/disk after 24 hrs by disk diffusion assay; assay type: functional; conditions: read-out: IZ; in short: as §1
Staphylococcus aureus [3] = assay: Antimicrobial activity against Staphylococcus aureus at 10 ug/disk after 24 hrs by disk diffusion assay; assay type: functional; conditions: read-out: IZ; in short: as §1
Escherichia coli [4] = assay: Antimicrobial activity against Escherichia coli at 10 ug/disk after 24 hrs by disk diffusion assay; assay type: functional; conditions: read-out: IZ; in short: as §1
Pseudomonas aeruginosa [5] = assay: Antimicrobial activity against Pseudomonas aeruginosa at 10 ug/disk after 24 hrs by disk diffusion assay; assay type: functional; in short: as §1
Enterobacter cloacae [6] = assay: Antimicrobial activity against Enterobacter cloacae at 10 ug/disk after 24 hrs by disk diffusion assay; assay type: functional; conditions: read-out: IZ; in short: as §1
Salmonella typhimurium [7] = assay: Antimicrobial activity against Salmonella Typhimurium at 10 ug/disk after 24 hrs by disk diffusion assay; assay type: functional, organism-based; conditions: Salmonella enterica subsp. enterica serovar Typhimurium; in short: as §1
Listeria monocytogenes [8] = assay: Antimicrobial activity against Listeria monocytogenes at 10 ug/disk after 24 hrs by disk diffusion assay; assay type: functional; in short: as §1
Micrococcus flavus [9] = assay: Antimicrobial activity against Micrococcus flavus at 1 umol/disk after 24 hrs by disk diffusion assay; assay type: functional; in short: as §1
Escherichia coli [10] = assay: Antimicrobial activity against Escherichia coli at 1 umol/disk after 24 hrs by disk diffusion assay; assay type: functional; in short: as §1
Pseudomonas aeruginosa [11] = assay: Antimicrobial activity against Pseudomonas aeruginosa at 1 umol/disk after 24 hrs by disk diffusion assay; assay type: functional; in short: as §1
Salmonella typhimurium [12] = assay: Antimicrobial activity against Salmonella Typhimurium at 1 umol/disk after 24 hrs by disk diffusion assay; assay type: functional, organism-based; conditions: Salmonella enterica subsp. enterica serovar Typhimurium; in short: as §1
Listeria monocytogenes [13] = assay: Antimicrobial activity against Listeria monocytogenes at 1 umol/disk after 24 hrs by disk diffusion assay; assay type: functional; in short: as §1
Bacillus cereus [14] = assay: Antimicrobial activity against Bacillus cereus at 1 umol/spot after 18 hrs by TLC-bioautographic method; assay type: functional
In short: (§2)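 TLC bioautography. Samples are spotted on silica gel TLC plates, then sprayed with bacteria (1.0 × 10^5 cfu/ml) in tryptic soy broth. Plates are incubated 18 h at 37 C and sprayed with 3% aqueous p-iodonitrotetrazolium violet. After a further 3 h, growth is stopped with 70% EtOH. White zones on a pink background are scored as inhibition-zone diameter with standard errors.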

Micrococcus flavus [15] = assay: Antimicrobial activity against Micrococcus flavus at 1 umol/spot after 18 hrs by TLC-bioautographic method; assay type: functional; in short: as §2
Staphylococcus aureus [16] = assay: Antimicrobial activity against Staphylococcus aureus at 1 umol/spot after 18 hrs by TLC-bioautographic method; assay type: functional; in short: as §2
Escherichia coli [17] = assay: Antimicrobial activity against Escherichia coli at 1 umol/spot after 18 hrs by TLC-bioautographic method; assay type: functional; in short: as §2
Pseudomonas aeruginosa [18] = assay: Antimicrobial activity against Pseudomonas aeruginosa at 1 umol/spot after 18 hrs by TLC-bioautographic method; assay type: functional; in short: as §2
Enterobacter cloacae [19] = assay: Antimicrobial activity against Enterobacter cloacae at 1 umol/spot after 18 hrs by TLC-bioautographic method; assay type: functional; in short: as §2
Salmonella typhimurium [20] = assay: Antimicrobial activity against Salmonella Typhimurium at 1 umol/spot after 18 hrs by TLC-bioautographic method; assay type: functional, Salmonella enterica subsp. enterica serovar Typhimurium; in short: as §2
Listeria monocytogenes [21] = assay: Antimicrobial activity against Listeria monocytogenes at 1 umol/spot after 18 hrs by TLC-bioautographic method; assay type: functional; in short: as §2
Bacillus cereus [22] = assay: Antimicrobial activity against Bacillus cereus after 24 hrs by microdilution technique; assay type: functional
In short: (§3)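 Broth microdilution in LB medium. Inoculum is 1.0 × 10^4 cfu per well, from a saline-adjusted suspension of 1.0 × 10^5 cfu/ml. Compounds are dissolved in DMSO. Incubated 24 h at 28 C. MIC is the lowest concentration with no visible growth under a binocular microscope. MBC is read by subculture into fresh broth for 72 h, with no growth taken as 99.5% kill. OD is read at 655 nm.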

Micrococcus flavus [23] = assay: Antimicrobial activity against Micrococcus flavus after 24 hrs by microdilution technique; assay type: functional; in short: as §3
Staphylococcus aureus [24] = assay: Antimicrobial activity against Staphylococcus aureus after 24 hrs by microdilution technique; assay type: functional; in short: as §3
Escherichia coli [25] = assay: Antimicrobial activity against Escherichia coli after 24 hrs by microdilution technique; assay type: functional; in short: as §3
Pseudomonas aeruginosa [26] = assay: Antimicrobial activity against Pseudomonas aeruginosa after 24 hrs by microdilution technique; assay type: functional; in short: as §3
Enterobacter cloacae [27] = assay: Antimicrobial activity against Enterobacter cloacae after 24 hrs by microdilution technique; assay type: functional; in short: as §3
Salmonella typhimurium [28] = assay: Antimicrobial activity against Salmonella Typhimurium after 24 hrs by microdilution technique; assay type: functional, Salmonella enterica subsp. enterica serovar Typhimurium; conditions: Salmonella enterica; in short: as §3
Listeria monocytogenes [29] = assay: Antimicrobial activity against Listeria monocytogenes after 24 hrs by microdilution technique; assay type: functional; in short: as §3

Row | Compound | zone of inhibition at 10 µg/disc (Bacillus cereus [1]) | zone of inhibition at 10 µg/disc (Micrococcus flavus [2]) | zone of inhibition at 10 µg/disc (Staphylococcus aureus [3]) | zone of inhibition at 10 µg/disc (Escherichia coli [4]) | inhibition zone (IZ) (Pseudomonas aeruginosa [5]) | zone of inhibition at 10 µg/disc (Enterobacter cloacae [6]) | inhibition zone (IZ) (Salmonella typhimurium [7]) | inhibition zone (IZ) (Listeria monocytogenes [8]) | inhibition zone (IZ) (Micrococcus flavus [9]) | inhibition zone (IZ) (Escherichia coli [10]) | inhibition zone (IZ) (Pseudomonas aeruginosa [11]) | inhibition zone (IZ) (Salmonella typhimurium [12]) | inhibition zone (IZ) (Listeria monocytogenes [13]) | inhibition zone (IZ) (Bacillus cereus [14]) | inhibition zone (IZ) (Micrococcus flavus [15]) | inhibition zone (IZ) (Staphylococcus aureus [16]) | inhibition zone (IZ) (Escherichia coli [17]) | inhibition zone (IZ) (Pseudomonas aeruginosa [18]) | inhibition zone (IZ) (Enterobacter cloacae [19]) | inhibition zone (IZ) (Listeria monocytogenes [21]) | further results
1 | CN[C@@H]1[C@H](O[C@H]2[C@H](O[C@H]3[C@H](O)[C@@H](O)[C@H](N=C(N)N)[C@@H](O)[C@@H]3N=C(N)N)O[C@@H](C)[C@]2(O)C=O)O[C@@H](CO)[C@H](O)[C@H]1O [STREPTOMYCIN] | 18 mm | 20 mm | 13 mm | 10 mm | inactive | 12 mm | inactive | inactive | 0.1 millimeter | 0.06 millimeter | inactive | inactive | inactive | 0.08 millimeter | 0.05 millimeter | 0.04 millimeter | 0.06 millimeter | 0.08 millimeter | 0.07 millimeter | 0.08 millimeter | inhibition zone (IZ) (Salmonella typhimurium [20]): 0.08 millimeter; MBC (Bacillus cereus [22]): 86 µM (≈ 50 µg/mL); MIC (Bacillus cereus [22]): 43 µM (≈ 25 µg/mL); MBC (Micrococcus flavus [23]): 172 µM (≈ 100 µg/mL); MIC (Micrococcus flavus [23]): 86 µM (≈ 50 µg/mL); MBC (Staphylococcus aureus [24]): 344 µM (≈ 200 µg/mL); MIC (Staphylococcus aureus [24]): 172 µM (≈ 100 µg/mL); MBC (Escherichia coli [25]): 344 µM (≈ 200 µg/mL); MIC (Escherichia coli [25]): 172 µM (≈ 100 µg/mL); MBC (Pseudomonas aeruginosa [26]): 344 µM (≈ 200 µg/mL); MIC (Pseudomonas aeruginosa [26]): 172 µM (≈ 100 µg/mL); MBC (Enterobacter cloacae [27]): 344 µM (≈ 200 µg/mL); MIC (Enterobacter cloacae [27]): 172 µM (≈ 100 µg/mL); MBC (Salmonella typhimurium [28]): 344 µM (≈ 200 µg/mL); MIC (Salmonella typhimurium [28]): 172 µM (≈ 100 µg/mL); MBC (Listeria monocytogenes [29]): 516 µM (≈ 300 µg/mL); MIC (Listeria monocytogenes [29]): 258 µM (≈ 150 µg/mL)
2 | CC1(C)S[C@@H]2[C@H](NC(=O)[C@H](N)c3ccccc3)C(=O)N2[C@H]1C(=O)O [AMPICILLIN] | 10 mm | 8 mm | 8 mm | 6 mm | inactive | 6 mm | inactive | inactive | 0.03 millimeter | 0.02 millimeter | inactive | inactive | inactive | inactive | inactive | inactive | inactive | inactive | inactive | inactive | inhibition zone (IZ) (Salmonella typhimurium [20]; Salmonella enterica subsp. enterica serovar Typhimurium): inactive; MBC (Bacillus cereus [22]): 372 µM (≈ 130 µg/mL); MIC (Bacillus cereus [22]): 248 µM (≈ 86.7 µg/mL); MBC (Micrococcus flavus [23]): 372 µM (≈ 130 µg/mL); MIC (Micrococcus flavus [23]): 248 µM (≈ 86.7 µg/mL); MBC (Staphylococcus aureus [24]): 372 µM (≈ 130 µg/mL); MIC (Staphylococcus aureus [24]): 248 µM (≈ 86.7 µg/mL); MBC (Escherichia coli [25]): 492 µM (≈ 172 µg/mL); MIC (Escherichia coli [25]): 372 µM (≈ 130 µg/mL); MBC (Pseudomonas aeruginosa [26]): 1240 µM (≈ 433 µg/mL); MIC (Pseudomonas aeruginosa [26]): 744 µM (≈ 260 µg/mL); MBC (Enterobacter cloacae [27]): 492 µM (≈ 172 µg/mL); MIC (Enterobacter cloacae [27]): 372 µM (≈ 130 µg/mL); MBC (Salmonella typhimurium [28]): 492 µM (≈ 172 µg/mL); MIC (Salmonella typhimurium [28]): 248 µM (≈ 86.7 µg/mL); MBC (Listeria monocytogenes [29]): 744 µM (≈ 260 µg/mL); MIC (Listeria monocytogenes [29]): 372 µM (≈ 130 µg/mL)
